Calls of active or inactive are those of the source. The rule behind the calls is not given here. Some results are limits rather than exact numbers.

Here are results for twelve molecules from ChEMBL document CHEMBL2331286 (ACS Med Chem Lett, 2013).

The subject of one series is Canis familiaris. Kind of series: Dose-normalized AUC in po dosed dog. The format is ADME, organism-based, Canis lupus familiaris. To be noted: in vivo.
Another series deals with Rattus norvegicus. Kind of series: Dose-normalized AUC in po dosed rat. To be noted: in vivo. The format is ADME, organism-based.
Series [1] concerns the target T1, Serine/threonine-protein kinase B-raf (Homo sapiens, UniProt P15056, V600E). Kind of series: Inhibition of N-terminal His tagged B-Raf V600E mutant (unknown origin) expressed in baculovirus infected insect cells co-expressing CDC37 assessed as decrease in biotinylated-MEK protein phosphorylation by AlphaScreen assay. On the technique in general: Bead proximity is the source of the signal in Alpha formats.

The target in series [2] is T1, Serine/threonine-protein kinase B-raf. Briefly: Inhibition of B-Raf V600E mutant in human SK-MEL-28 cells assessed as decrease in ERK phosphorylation incubated for 1 hr by immunoassay. Type of series: cell-based.
Series [3] relates to Mus musculus. Briefly: In vivo inhibition of B-Raf V600E mutant-mediated ERK1/2 phosphorylation in tumor of CD1 nu/nu mouse bearing B-Raf V600E mutant harboring human A375P-F11 cells at =< 30 mg/kg, po administered as a single dose measured after 24 hrs by duplex ELISA. Type of series: functional, organism-based. Further details: dose 30 mg/kg. The gist of the method: (§1)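 A375P-F11 xenografts in nude mice, oral gavage dosing in 0.5% HPMC/0.2% Tween-80 water pH 8.0. Tumors homogenized in Tris pH 7.5 lysis buffer with EDTA, EGTA, Triton X-100, SDS, phosphatase inhibitors, kept on ice; spun 14,000 rpm 15 min 4°C, flash frozen. Total and phospho-ERK1/2 measured by duplex electrochemiluminescent ELISA.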
Background: In an ELISA, binding on a coated surface is turned into a signal by an enzyme label.

Series [4] has as its system Mus musculus. Briefly: In vivo inhibition of B-Raf V600E mutant-mediated ERK1/2 phosphorylation in tumor of CD1 nu/nu mouse bearing B-Raf V600E mutant harboring human A375P-F11 cells at => 3 mg/kg, po administered as single dose measured after 2 to 6 hrs by duplex ELISA. Type of series: functional. The gist of the method: as §1
The nature of series [5]: Blood clearance in iv dosed rat. The format is ADME, organism-based.
For series [6], the system named is Mus musculus. Kind of series: In vivo inhibition of B-Raf V600E mutant-mediated ERK1/2 phosphorylation in tumor of po dosed CD1 nu/nu mouse bearing B-Raf V600E mutant harboring human A375P-F11 cells administered as single dose by duplex ELISA. Type of series: functional, organism-based. A digest of the protocol: as §1
Series [7] in a line: Antitumor activity against B-Raf V600E mutant harboring human A375P-F11 cells xenografted in CD1 nu/nu mouse assessed as tumor growth inhibition at 100 mg/kg, po qd for 14 days by Vernier caliper. The conditions noted are these: A375P-F11, 336 h, read-out: GI. Type of series: functional. A digest of the protocol: (§2)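 A375P-F11 (single-cell clone of A375P selected by limiting dilution) grown as xenografts in nude mice; daily oral gavage started at ~150-200 mm3 tumors, vehicle 0.5% HPMC + 0.2% Tween-80 in water pH 8.0, 0.2 mL/20 g. Calipers twice weekly; volume = length x width² x 0.5; mean volume, n=7-8 mice/group. Complete regression = >93% volume decrease for ≥1 week.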
Background: Xenograft models place foreign cells or tissue in a host animal.

For the next series, the target named is T2, TGF-beta receptor type-1 (Homo sapiens, UniProt P36897).
T2 sequence (P36897 whole entry): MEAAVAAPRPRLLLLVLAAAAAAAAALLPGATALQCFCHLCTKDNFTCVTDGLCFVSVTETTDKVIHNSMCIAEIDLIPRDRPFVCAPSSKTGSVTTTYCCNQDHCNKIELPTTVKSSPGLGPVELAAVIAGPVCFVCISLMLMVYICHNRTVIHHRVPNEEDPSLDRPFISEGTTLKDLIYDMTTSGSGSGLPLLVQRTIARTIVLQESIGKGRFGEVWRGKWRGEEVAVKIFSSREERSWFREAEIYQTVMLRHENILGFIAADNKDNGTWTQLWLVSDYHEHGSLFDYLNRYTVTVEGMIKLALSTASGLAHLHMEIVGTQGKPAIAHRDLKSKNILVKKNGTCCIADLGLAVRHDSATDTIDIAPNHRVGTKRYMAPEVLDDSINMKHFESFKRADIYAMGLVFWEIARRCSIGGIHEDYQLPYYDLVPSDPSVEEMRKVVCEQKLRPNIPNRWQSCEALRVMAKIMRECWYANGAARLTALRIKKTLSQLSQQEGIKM
Kind of series: Inhibition of Alk5 in TGF-beta-stimulated human HepG2 cells assessed as decrease in Smad2 phosphorylation treated for 45 mins prior to TGF-beta stimulation measured after 60 mins by odyssey blot scanner analysis. Type of series: cell-based. A digest of the protocol:
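HepG2 cells seeded at 500,000 cells/well, adhered overnight at 37°C/5% CO2 in BME+10% serum; compound added in serum-free medium for 45 min, then stimulated with 1 ng/ml TGF-β for 60 min.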

Another series relates to COLO 205. Briefly: Inhibition of human COLO205 cell proliferation. Type of series: functional, cell-based.
The subject of the next series is A375P-F11. Kind of series: Antitumor activity against B-Raf V600E mutant harboring human A375P-F11 cells xenografted in po dosed CD1 nu/nu mouse assessed as tumor growth inhibition administered qd for 14 days by Vernier caliper. Type of series: functional, organism-based. The gist of the method: as §2
Series [8] can be described thus: Blood clearance in iv dosed dog. The format is ADME, organism-based, Canis lupus familiaris.
Another series deals with SK-MEL-28. Kind of series: Inhibition of B-Raf V600E mutant-driven SK-MEL-28 cell proliferation after 72 hrs by CellTiter-Glo luminescent assay. Type of series: functional, cell-based. To be noted: Homo sapiens, SK-MEL-28, 72 h.
Series [9] has as its system Mus musculus. Kind of series: Toxicity in CD1 nu/nu mouse bearing B-Raf V600E mutant harboring human A375P-F11 cells assessed as changes in body weight at 0.1 to 100 mg/kg, po qd for 14 days. The format is organism-based. Further details: dose 0.1-100 mg/kg, route oral. To be noted: in vivo, 336 h.
For a further series, the system named is HFF. Briefly: Inhibition of proliferation of human HFF cells harboring wild type B-Raf. The format is cell-based.
Series [10] is described as follows: Intrinsic clearance in monkey liver microsome. The conditions noted are these: rhesus monkey, microsomes. The format is ADME, Macaca mulatta.
Series [11] in a line: Blood clearance in iv dosed monkey. Type of series: ADME, organism-based, Macaca mulatta. To be noted: rhesus monkey.
Series [12] in a line: Oral bioavailability in dog. The format is ADME, organism-based, Canis lupus familiaris. To be noted: in vivo.
The subject of the next series is Liver microsomes. Kind of series: Intrinsic clearance in rat liver microsome. Type of series: ADME.
The nature of series [13]: Intrinsic clearance in dog liver microsome at 10 uM after 30 mins by LC/MS analysis. The conditions noted are these: microsomes, 0.5 h. The format is ADME, Canis lupus familiaris.
A short description of series [14]: Oral bioavailability in rat. The format is ADME, organism-based. The conditions noted are these: in vivo.
Series [15] can be described thus: Oral bioavailability in monkey. To be noted: rhesus monkey, in vivo. The format is ADME, organism-based, Macaca mulatta.
A further series relates to Rhesus monkey. Briefly: Dose-normalized AUC in po dosed monkey. Type of series: ADME, organism-based, Macaca mulatta. The conditions noted are these: in vivo.

T1 sequence (P15056 2-766 V600E limits assumed): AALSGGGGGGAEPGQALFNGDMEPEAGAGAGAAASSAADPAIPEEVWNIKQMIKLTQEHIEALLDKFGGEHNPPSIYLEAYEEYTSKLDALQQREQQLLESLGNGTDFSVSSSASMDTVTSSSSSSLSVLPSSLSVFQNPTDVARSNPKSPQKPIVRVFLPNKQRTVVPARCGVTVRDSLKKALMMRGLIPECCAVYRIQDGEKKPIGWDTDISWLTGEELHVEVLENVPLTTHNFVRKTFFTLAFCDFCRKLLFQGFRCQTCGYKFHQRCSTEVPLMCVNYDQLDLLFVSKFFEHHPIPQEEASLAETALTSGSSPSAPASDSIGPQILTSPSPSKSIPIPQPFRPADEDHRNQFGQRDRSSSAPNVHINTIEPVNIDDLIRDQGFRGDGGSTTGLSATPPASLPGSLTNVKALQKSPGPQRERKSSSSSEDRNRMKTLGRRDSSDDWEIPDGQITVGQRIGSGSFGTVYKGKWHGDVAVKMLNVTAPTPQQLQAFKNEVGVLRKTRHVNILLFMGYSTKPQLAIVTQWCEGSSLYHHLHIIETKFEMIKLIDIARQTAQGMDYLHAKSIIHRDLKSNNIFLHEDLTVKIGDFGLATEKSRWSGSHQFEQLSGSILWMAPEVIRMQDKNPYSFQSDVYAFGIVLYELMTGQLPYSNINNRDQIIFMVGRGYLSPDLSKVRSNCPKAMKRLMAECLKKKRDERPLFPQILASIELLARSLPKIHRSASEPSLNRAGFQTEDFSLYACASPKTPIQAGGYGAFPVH

Usually IC50 stands for the concentration that inhibits the measured activity by half. As for `CC(C)c1nc(-c2cccc(NS(=O)(=O)c3c(F)cccc3F)c2F)c(-c2ccnc(NCCS(C)(=O)=O)n2)s1`, the AUC/dose with Canis familiaris is 68 ng·h/mL/mg/kg; in the series with Rattus norvegicus it was 125 ng·h/mL/mg/kg. The IC50 in series [1] stood at 0.3 nM; in series [2], 7 nM.

On to `CC(C)c1nc(-c2cccc(NS(=O)(=O)c3c(F)cccc3F)c2)c(-c2ccnc(N)n2)s1`, for which the AUC/dose in the series on Rattus norvegicus was 23 ng·h/mL/mg/kg. The IC50 was 40 nM in series [1] and 78 nM in series [2].

`CC(C)c1nc(-c2cccc(NS(=O)(=O)c3cccc(F)c3)c2)c(-c2ccnc(NC3CC3)n2)s1` registered an AUC/dose with Rattus norvegicus of 16 ng·h/mL/mg/kg. In addition, the IC50 in [1] came to 32 nM; in series [2] it was 28 nM.

For `CC(C)c1nc(-c2ccc(F)c(NS(=O)(=O)c3cccc(F)c3)c2)c(-c2ccnc(N)n2)s1`, the IC50 is 536 nM in series [1] and 2560 nM in series [2].

As to `CC(C)c1nc(-c2cccc(NS(=O)(=O)c3cccc(F)c3)c2)c(-c2ccnc(NCCCN(C)C)n2)s1`, the IC50 in series [1] amounted to 28 nM; in series [2], 73 nM.

As for `CC(C)c1nc(-c2cccc(NS(=O)(=O)c3cccc(F)c3)c2)c(-c2ccnc(NCC(N)=O)n2)s1`, the AUC/dose with Rattus norvegicus was found to be 6 ng·h/mL/mg/kg. Further, the IC50 in [1] was 11 nM; in [2], 26 nM.

In the series on Rattus norvegicus, `CC(C)(C)c1nc(-c2cccc(NS(=O)(=O)c3cc(F)ccc3F)c2)c(-c2ccnc(N)n2)s1` registered an AUC/dose of 27 ng·h/mL/mg/kg. Also, the concentration for half-maximal inhibition (IC50) in series [1] was determined as 8 nM; in [2], 7 nM.

In turn, `CC(C)(C)c1nc(-c2ccc(F)c(NS(=O)(=O)c3c(F)cccc3F)c2)c(-c2ccnc(NCCS(C)(=O)=O)n2)s1` showed an AUC/dose with Rattus norvegicus of 1373 ng·h/mL/mg/kg. For the same molecule, the half-inhibitory concentration (IC50) in series [1] is 13 nM; in [2], 11 nM.

By clearance is commonly meant the volume of plasma or blood freed of the substance per unit of time. In the case of `CC(C)(C)c1nc(-c2cccc(NS(=O)(=O)c3c(F)cccc3F)c2F)c(-c2ccnc(N)n2)s1` [DABRAFENIB], the AUC/dose in the series with Canis familiaris amounted to 3754 ng·h/mL/mg/kg; with Rattus norvegicus it was 729 ng·h/mL/mg/kg. The inhibition result in the series on Mus musculus [3] is “inactive”. The molecule further registered an inhibition in vivo at 3 mg/kg with Mus musculus [4] of over 50%. Also, the clearance in series [5] came out at 18 mL/min/kg; in [8], 4 mL/min/kg. The inhibition result with Mus musculus [6] was “Dose-dependent effect”. The inhibition in vivo at 100 mg/kg in series [7] was determined as 50%. The 50% inhibitory concentration (IC50) at TGF-beta receptor type-1 amounted to 3700 nM; with COLO 205 it was 7 nM; in the series on SK-MEL-28, 3 nM; in the series on HFF it was 3000 nM. Further, the “growth inhibition (GI)” value in the series with A375P-F11 is “Dose-dependent effect”. Further, the Activity entry with Mus musculus [9] is listed as “Non-toxic”.

As usually defined, the bioavailability is dose-corrected exposure relative to a reference, in per cent. Turning to `CC(C)c1nc(-c2cccc(NS(=O)(=O)c3c(F)cccc3F)c2F)c(-c2ccnc(Nc3ccc(N4CCOCC4)nc3)n2)s1`, the AUC/dose with Canis familiaris turned out to be 42 ng·h/mL/mg/kg; in the series with Rattus norvegicus, 1748 ng·h/mL/mg/kg; in the series on Rhesus monkey, 23 ng·h/mL/mg/kg. The CLH in series [10] amounted to 8 mL/min/g; in the series on Liver microsomes, 9 mL/min/g; in series [13], 53 mL/min/g. Also, the values for the concentration for half-maximal inhibition (IC50) (in series [1]; in [2]; in the series on SK-MEL-28) were 3.8 nM, 23 nM and 48 nM, respectively. In addition, the clearance was 39 mL/min/kg in series [11], 9 mL/min/kg in series [5] and 38 mL/min/kg in series [8]. The results for the bioavailability in [12], in series [14] and in series [15] were 10%, 85% and 5%, respectively.

`CC(C)c1nc(-c2cccc(NS(=O)(=O)c3c(F)cccc3F)c2)c(-c2ccnc(NCCS(C)(=O)=O)n2)s1` had an AUC/dose with Rattus norvegicus of 34 ng·h/mL/mg/kg. Also, the half-maximal inhibitory concentration (IC50) in [1] came to 1 nM; in [2], 4 nM.

On to `CC(C)c1nc(-c2ccc(F)c(NS(=O)(=O)c3c(F)cccc3F)c2)c(-c2ccnc(NCCS(C)(=O)=O)n2)s1`, for which the AUC/dose turned out to be 43 ng·h/mL/mg/kg with Canis familiaris and 1024 ng·h/mL/mg/kg with Rattus norvegicus. Further, the IC50 in series [1] was determined as 13 nM; in [2], 51 nM.
